Experimental data: ChEMBL document CHEMBL2016547, “An efficient and convenient microwave-assisted chemical synthesis of (thio)xanthones with additional in vitro and in silico characterization” (Bioorg Med Chem, 2012)
Values after ≈ are worked out from the molar mass of the structure shown.

What was measured:
Jurkat = test: Cytotoxicity against human Jurkat T cells assessed as NADH level after overnight incubation by MTS assay; type: cell-based
Summary of the method: (§1)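 Cells were maintained in RPMI 1640 with 10% FBS at 37°C under 5% CO₂. Compounds were twofold serially diluted across 100-0.2 µM, and 5x10⁴ cells/well were added and incubated overnight at 37°C, 5% CO₂. MTS reagent was then added for 1 h under the same conditions, and absorbance was read at 490 nm.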

HepG2 = test: Cytotoxicity against human HepG2 cells assessed as NADH level after overnight incubation by MTS assay; type: cell-based; summary of the method: as §1
Escherichia coli = test: Antibacterial activity against Escherichia coli ATCC 25922 after 20 to 22 hrs by broth microdilution method; type: functional
Summary of the method: (§2)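 CLSI broth microdilution MIC. Twofold compound dilutions spanned 128-0.5 µg/mL, with azithromycin as comparator. Streptococci were grown on Columbia agar with 5% sheep blood, and their broth used 5% horse serum instead of lysed blood. H. influenzae was grown on Mueller-Hinton chocolate agar and staphylococci on Mueller-Hinton agar. Direct colony suspension gave 5x10⁴ CFU/well. Plates were read visually after 20-22 h at 37°C in ambient air.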

Staphylococcus aureus = test: Antibacterial activity against Staphylococcus aureus ATCC 29213 after 20 to 22 hrs by broth microdilution method; type: functional; summary of the method: as §2
Moraxella catarrhalis = test: Antibacterial activity against Moraxella catarrhalis ATCC 23246 after 20 to 22 hrs by broth microdilution method; type: functional; summary of the method: as §2
Haemophilus influenzae = test: Antibacterial activity against Haemophilus influenzae ATCC 49247 after 20 to 22 hrs by broth microdilution method; type: functional; summary of the method: as §2
Streptococcus pyogenes = test: Antibacterial activity against Streptococcus pyogenes ATCC 700294 after 20 to 22 hrs by broth microdilution method; type: functional; conditions: M1 GAS; summary of the method: as §2
Streptococcus pneumoniae = test: Antibacterial activity against Streptococcus pneumoniae ATCC 49619 after 20 to 22 hrs by broth microdilution method; type: functional; summary of the method: as §2

| SMILES | IC50 (Jurkat) [µM] | IC50 (HepG2) [µM] | MIC (Escherichia coli) [µg/mL] | MIC (Staphylococcus aureus) [µg/mL] | MIC (Moraxella catarrhalis) [µg/mL] | MIC (Haemophilus influenzae) [µg/mL] | MIC (Streptococcus pyogenes) [µg/mL] | MIC (Streptococcus pneumoniae) [µg/mL] |
| --- | --- | --- | --- | --- | --- | --- | --- | --- |
| O=c1c2ccccc2oc2cccc(O)c12 | > 100 | > 100 | > 128 | > 128 | 128 (≈ 603 µM) | > 128 | > 128 | > 128 |
| CC(=O)Oc1cc(OC(C)=O)c2c(=O)c3cccc(OC(C)=O)c3oc2c1 | 92 | > 100 | > 128 | > 128 | > 128 | > 128 | > 128 | > 128 |
| CC(=O)Oc1ccc2c(=O)c3c(OC(C)=O)cc(OC(C)=O)cc3oc2c1 | > 100 | > 100 | > 128 | 64 (≈ 173 µM) | 4 (≈ 10.8 µM) | 128 (≈ 346 µM) | > 128 | > 128 |
| CC(=O)Oc1cc(OC(C)=O)c2c(=O)c3c(OC(C)=O)cccc3oc2c1 | 62 | 93 | > 128 | 128 (≈ 346 µM) | 128 (≈ 346 µM) | > 128 | > 128 | > 128 |
| O=c1c2ccccc2sc2cc(O)cc(O)c12 | > 100 | > 100 | > 128 | 16 (≈ 65.5 µM) | 8 (≈ 32.8 µM) | 16 (≈ 65.5 µM) | > 128 | > 128 |
| CC(=O)Oc1cc(OC(C)=O)c2c(=O)c3ccccc3sc2c1 | > 100 | > 100 | > 128 | > 128 | 64 (≈ 195 µM) | > 128 | > 128 | > 128 |
| O=c1c2cc(O)ccc2oc2cc(O)cc(O)c12 | > 100 | > 100 | > 128 | 128 (≈ 524 µM) | 128 (≈ 524 µM) | > 128 | > 128 | > 128 |
| O=c1c2cccc(O)c2oc2cc(O)cc(O)c12 | > 100 | > 100 | > 128 | > 128 | 16 (≈ 65.5 µM) | > 128 | > 128 | > 128 |
| O=c1c2ccccc2oc2cc(O)cc(O)c12 | > 100 | > 100 | > 128 | 64 (≈ 280 µM) | 16 (≈ 70.1 µM) | 64 (≈ 280 µM) | > 128 | > 128 |
| CC(=O)Oc1cccc2oc3ccccc3c(=O)c12 | 78 | > 100 | > 128 | > 128 | 128 (≈ 503 µM) | > 128 | > 128 | > 128 |
| O=c1c2ccc(O)cc2oc2cccc(O)c12 | 75 | 93 | > 128 | 32 (≈ 140 µM) | 8 (≈ 35.1 µM) | > 128 | > 128 | > 128 |
| CC(=O)Oc1cc(OC(C)=O)c2c(=O)c3ccccc3oc2c1 | > 100 | > 100 | > 128 | 128 (≈ 410 µM) | 32 (≈ 102 µM) | 128 (≈ 410 µM) | > 128 | > 128 |
| O=c1c2ccc(O)cc2oc2cc(O)cc(O)c12 | > 100 | > 100 | > 128 | 64 (≈ 262 µM) | 2 (≈ 8.19 µM) | 32 (≈ 131 µM) | > 128 | > 128 |
| CC(=O)Oc1cc(OC(C)=O)c2c(=O)c3cc(OC(C)=O)ccc3oc2c1 | > 100 | > 100 | > 128 | > 128 | > 128 | > 128 | > 128 | > 128 |
| O=c1c2c(O)cccc2oc2cc(O)cc(O)c12 | 83 | 90 | > 128 | 8 (≈ 32.8 µM) | 8 (≈ 32.8 µM) | 16 (≈ 65.5 µM) | > 128 | 128 (≈ 524 µM) |
| CC(=O)Oc1ccc2c(=O)c3c(OC(C)=O)cccc3oc2c1 | > 100 | 90 | > 128 | 64 (≈ 205 µM) | 16 (≈ 51.2 µM) | 128 (≈ 410 µM) | > 128 | > 128 |
| CC[C@H]1OC(=O)[C@H](C)[C@@H](O[C@H]2C[C@@](C)(OC)[C@@H](O)[C@H](C)O2)[C@H](C)[C@@H](O[C@@H]2O[C@H](C)C[C@H](N(C)C)[C@H]2O)[C@](C)(O)C[C@@H](C)CN(C)[C@H](C)[C@@H](O)[C@]1(C)O [AZITHROMYCIN] | – | – | 2 (≈ 2.67 µM) | 1 (≈ 1.34 µM) | < 0.125 | 1 (≈ 1.34 µM) | < 0.125 | < 0.125 |
